# Source: ChEMBL document CHEMBL1221347, “Identification of 3',4',5'-trimethoxychalcone analogues as potent inhibitors of Helicobacter pylori-induced inflammation in human gastric epithelial cells” (Bioorg Med Chem Lett, 2010)
# Calls of active or inactive are those of the source. The calls are words filed in the database; no cut-off is given here.
# Tests used:
# Helicobacter pylori [1] = assay: Inhibition of Helicobacter pylori adhesion into human AGS cells at 5 uM after 6 hrs; type: functional
# Outline: (§1)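 AGS cells, untreated or treated with compound, then infected with H. pylori at MOI 50 for 6 h. Bacterial adhesion to, or invasion into, the cells was measured. Compounds tested at 2.5, 5.0 and 10.0 µM. DMSO vehicle and antibiotic controls at 2.5 µM. Values are mean ± SD of at least six independent experiments; Student's t-test against DMSO-treated cells.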
# Helicobacter pylori [2] = assay: Antibacterial activity against multidrug-resistant Helicobacter pylori v1254; type: functional
# Outline: (§2)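 Minimum bactericidal concentration (MBC), expressed in µM, determined against H. pylori reference strain Hp 26695 and the clinical isolates v1254 and v1354. Both isolates are resistant to metronidazole and clarithromycin. Amoxicillin, clarithromycin and metronidazole served as standard antimicrobial comparators.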
# Helicobacter pylori [3] = assay: Antibacterial activity against Helicobacter pylori Hp 26695; type: functional; outline: as §2
# Helicobacter pylori [4] = assay: Inhibition of Helicobacter pylori-induced inflammation in human AGS cells assessed as reduction of NF-kappaB activity at 10 uM after 6 hrs by luciferase reporter gene assay relative to control; type: functional
# Outline: (§3)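 AGS cells transfected with an NF-κB luciferase reporter construct. Cells were treated with compound (2.5–10 µM) and infected with H. pylori, then luciferase expression was measured. Activity is expressed relative to DMSO-treated control. Antibiotics at 2.5 µM served as reference. Values are mean ± SD of at least three independent experiments.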
# Helicobacter pylori [5] = assay: Inhibition of Helicobacter pylori-induced inflammation in human AGS cells assessed as reduction of NF-kappaB activity at 2.5 uM after 6 hrs by luciferase reporter gene assay relative to control; type: functional; outline: as §3
# Helicobacter pylori [6] = assay: Inhibition of Helicobacter pylori invasion into human AGS cells at 10 uM after 6 hrs; type: functional; outline: as §1
# Helicobacter pylori [7] = assay: Inhibition of Helicobacter pylori invasion into human AGS cells at 2.5 uM after 6 hrs; type: functional; outline: as §1
# Helicobacter pylori [8] = assay: Inhibition of sHelicobacter pylori adhesion into human AGS cells at 2.5 uM after 6 hrs; type: functional; outline: as §1
# Helicobacter pylori [9] = assay: Inhibition of Helicobacter pylori invasion into human AGS cells at 5 uM after 6 hrs; type: functional; outline: as §1
# Helicobacter pylori [10] = assay: Inhibition of Helicobacter pylori-induced inflammation in human AGS cells assessed as reduction of NF-kappaB activity after 6 hrs by luciferase reporter gene assay relative to control; type: functional; outline: as §3
# Helicobacter pylori [11] = assay: Antibacterial activity against multidrug-resistant Helicobacter pylori v1354; type: functional; outline: as §2
# Helicobacter pylori [12] = assay: Inhibition of Helicobacter pylori-induced inflammation in human AGS cells assessed as reduction of NF-kappaB activity at 5 uM after 6 hrs by luciferase reporter gene assay relative to control; type: functional; outline: as §3
# AGS = assay: Cytotoxicity against human AGS cells assessed as cell viability at 0.5 ug/ml by MTT assay; type: cell-based; details: in the assay text read “0.5 mg/ml” for “0.5 ug/ml”
# Outline: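 MTT viability assay on AGS human gastric epithelial cells, run at 0.5 mg/ml, the top concentration used in the H. pylori growth test.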
# Helicobacter pylori [13] = assay: Inhibition of Helicobacter pylori-induced inflammation in human AGS cells assessed as reduction of IL-8 production at 10 uM by ELISA; type: functional
# Outline: (§4)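 IL-8 in culture supernatants measured from H. pylori-infected AGS cells pre-treated with compound at 2.5, 5.0 or 10.0 µM. Inhibition calculated against DMSO control-treated cells. Values are mean ± SD of at least three independent experiments.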
# Helicobacter pylori [14] = assay: Inhibition of Helicobacter pylori-induced inflammation in human AGS cells assessed as reduction of IL-8 production at 5 uM by ELISA; type: functional; outline: as §4
# Helicobacter pylori [15] = assay: Inhibition of Helicobacter pylori adhesion into human AGS cells at 10 uM after 6 hrs; type: functional; outline: as §1
# Helicobacter pylori [16] = assay: Inhibition of Helicobacter pylori-induced inflammation in human AGS cells assessed as reduction of IL-8 production at 2.5 uM by ELISA; type: functional; outline: as §4
SMILES,inhibition at 5 µM (Helicobacter pylori [1]) [%],MBC (Helicobacter pylori [2]) [µM],MBC (Helicobacter pylori [3]) [µM],inhibition at 10 µM (Helicobacter pylori [4]) [%],inhibition at 2.5 µM (Helicobacter pylori [5]) [%],inhibition at 2.5 µM (Helicobacter pylori [7]) [%],inhibition at 2.5 µM (Helicobacter pylori [8]) [%],inhibition (Helicobacter pylori [10]),MBC (Helicobacter pylori [11]) [µM],Activity (AGS),inhibition at 10 µM (Helicobacter pylori [13]) [%],inhibition (Helicobacter pylori [5]),inhibition at 5 µM (Helicobacter pylori [14]) [%],inhibition (Helicobacter pylori [6]),inhibition (Helicobacter pylori [7]),inhibition (Helicobacter pylori [9]),inhibition at 2.5 µM (Helicobacter pylori [16]) [%],other results
COc1cc(/C=C/C(=O)c2cc(OC)c(OC)c(OC)c2)ccc1O,98.8,12.5,12.5,99.9,86.1,57.6,88.2,Dose-dependent effect,12.5,Non-toxic,–,–,–,–,–,–,–,inhibition at 10 µM (Helicobacter pylori [6]): 100%; inhibition at 5 µM (Helicobacter pylori [9]): 91%; inhibition at 5 µM (Helicobacter pylori [12]): 98.6%
CC[C@H]1OC(=O)[C@H](C)[C@@H](O[C@H]2C[C@@](C)(OC)[C@@H](O)[C@H](C)O2)[C@H](C)[C@@H](O[C@@H]2O[C@H](C)C[C@H](N(C)C)[C@H]2O)[C@](C)(OC)C[C@@H](C)C(=O)[C@H](C)[C@@H](O)[C@]1(C)O [CLARITHROMYCIN],–,50,1.6,–,–,> 90,–,–,25,–,81.9,inactive,–,–,–,–,–,–
COc1ccc(/C=C/C(=O)c2cc(OC)c(OC)c(OC)c2)cc1,–,100,100,66,14.7,–,–,Dose-dependent effect,100,Non-toxic,59.4,–,23.4,Active,inactive,Active,8,inhibition (Helicobacter pylori [1]): Active; inhibition (Helicobacter pylori [15]): Active
CC1(C)S[C@@H]2[C@H](NC(=O)[C@H](N)c3ccc(O)cc3)C(=O)N2[C@H]1C(=O)O [AMOXICILLIN],–,12.5,12.5,–,–,> 90,–,–,12.5,–,81.9,inactive,–,–,–,–,–,–
Cc1ncc([N+](=O)[O-])n1CCO [METRONIDAZOLE],–,400,25,–,–,20,–,–,800,–,81.9,inactive,–,–,–,–,–,–
COc1cccc(/C=C/C(=O)c2cc(OC)c(OC)c(OC)c2)c1OC,73.3,50,25,90.6,39.8,–,66.6,Dose-dependent effect,25,Non-toxic,87,–,65.2,Active,inactive,Active,24.6,inhibition at 10 µM (Helicobacter pylori [15]): 99.9%
